Assay outcomes (PubChem BioAssay)
Hits are enriched below; roughly 4.3% of the tested compounds scored in any of these assays.
TAAR1 ag: human TAAR1 agonists, primary screen, Fluo-8 calcium fluorescence, CHO RD-HGA16 cells | vehicle wells 0%, saturating PEA agonist 100% | 0.99% of 360,000 active | activation, % at 3 µM | Trace amine-associated receptor 1 (Homo sapiens), Q96RJ0;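 active = activation above the mean activation of all test compounds in the run plus 3 SD, cut at about 38% in these data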
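Signal – calcium-sensitive Fluo-8 signal, excitation 470-495, emission 515-575 nm · System – RD-HGA16 (CHO) cells co-expressing Gα16 and hTAAR1 · Incubation – 17-24 h seeding, 75 min 37 °C dye, 30 min RT · Compound dosing – 3 µM single concentration · Repeats – no replicates (n 1)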
MC4R antag cAMP: MC4R antagonists of cAMP signaling, primary screen, cell-based, TR-FRET, antagonist arm of biased-ligand search; MC4R-expressing cells, MTII-stimulated cAMP, LANCE TR-FRET; Melanocortin receptor 4 (Homo sapiens), P32245; 0.48% of 360,000 active; AID 540295, 2011; inhibition, % at 6.5 µM;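 active = inhibition above its plate's cutoff, the mean of tested wells on that plate plus 3 SD, cut at about 29% in these data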
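Assay system: U2OS-MC4R stable cell line; Also added: Melanotan II; Technique: Eu-cAMP/anti-cAMP TR-FRET, emission 671 nm; Times: 30-min compound, 1-h challenge, 1-h detection, room temperature.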
TAAR1 antag: human TAAR1 antagonists, primary screen, Fluo-8 calcium fluorescence, CHO RD-HGA16 cells | Trace amine-associated receptor 1 (Homo sapiens), Q96RJ0 | antagonist | inhibition, % at 3 µM | 1.5% of 360,000 active | AID 624466, 2012;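 active = inhibition above a per-plate cutoff, the mean inhibition of test compounds on that plate plus 3 SD, cut at about 49% in these data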
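Test system: CHO RD-HGA16 cells bearing hTAAR1 | Reagent: β-PEA, EC80 | Compound dosing: 3 µM, single point | Schedule: Dye loading 75 min at 37 °C, then 30 min room temperature | Signal: Calcium fluorescence with Fluo-8 | Evaluation: Percent inhibition of PEA-evoked calcium signal, max/basal emission ratio | Control set: DMSO-only wells and EC80 β-PEA-stimulated wells | Repeats: Singlicate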
B2AR ag: beta2AR agonists driving receptor internalization, primary screen, cell-based, FAP fluorogen, flow cytometry; 0.43% of 340,000 active; response, % (test concentration not listed); AID 504454, 2011; Am2.2-beta2AR cells; Beta-2 adrenergic receptor (Homo sapiens), P07550;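 active = response above a set limit, near 3 SD of response in nonfluorescent compounds, cut at about 42% in these data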
Target sequence (P07550 whole entry, looked up): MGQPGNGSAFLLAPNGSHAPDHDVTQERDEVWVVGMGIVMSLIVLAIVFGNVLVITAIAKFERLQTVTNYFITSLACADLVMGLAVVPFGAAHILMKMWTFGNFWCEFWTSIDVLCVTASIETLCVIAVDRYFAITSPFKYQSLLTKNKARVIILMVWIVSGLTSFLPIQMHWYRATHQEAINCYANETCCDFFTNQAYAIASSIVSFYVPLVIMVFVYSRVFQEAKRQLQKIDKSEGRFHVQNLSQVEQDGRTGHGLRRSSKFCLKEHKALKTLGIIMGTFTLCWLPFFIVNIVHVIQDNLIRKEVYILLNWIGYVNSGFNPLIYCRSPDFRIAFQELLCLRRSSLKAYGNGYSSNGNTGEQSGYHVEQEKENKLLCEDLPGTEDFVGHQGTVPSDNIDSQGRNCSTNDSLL
HTR2A ag: mouse Htr2a agonists via beta-arrestin recruitment, primary screen, cell-based, luminescence | 5-hydroxytryptamine receptor 2A (Mus musculus), P35363 | CHO-K1 mHTR2A beta-arrestin complementation; percent of 30 µM serotonin response | activation, % at 7.6 µM | 0.66% of 360,000 active;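 active = activation above a run cutoff, the mean activation of all tested compounds plus 3 SD, cut at about 14% in these data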
MC4R ag barr: MC4R agonists recruiting beta-arrestin, primary screen, cell-based, luminescence, agonist arm of biased-ligand search; U2OS MC4R beta-arrestin complementation; percent of melanotan II response, DMSO zero; activation, % at 8.9 µM; 0.98% of 360,000 active; AID 540308, 2011;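 active = activation above a per-plate cutoff, the mean activation of sample wells on that plate plus 3 SD, cut at about 8% in these data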
MC4R barr ag: MC4R beta-arrestin agonists, retest, confirmation, cell-based, luminescence, U2OS; U2OS MC4R beta-arrestin recruitment; scaled DMSO 0%, Melanotan II 100%; 31% of 2,400 active; activation, % at 8.9 µM; AID 602192, 2012; shares compounds with MC4R ag barr;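 active = mean activation across replicates above the hit cutoff set in the earlier primary screen, cut at about 8% in these data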
MOR DOR agonist: agonists of MOR-DOR heterodimerization, counter-screen for MC4R biased agonist project, cell-based, luminescence; shares compounds with MC4R ag barr; U2OS PathHunter beta-arrestin, beta-gal luminescence; percent of deltorphin B response, DMSO zero; activation, % at 9.2 µM; 5.8% of 2,400 active; AID 602194, 2012;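 active = mean activation across replicates exceeds the hit threshold derived in the earlier primary screen, cut at about 18% in these data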
A number is an active result; n = inactive; x = no result shown.

SMILES	TAAR1 ag	MC4R antag cAMP	TAAR1 antag	B2AR ag	HTR2A ag	MC4R ag barr	MC4R barr ag	MOR DOR agonist
Cc1nn2c(=O)cc(COC(=O)c3c(F)cccc3Cl)nc2s1	n	n	n	n	n	n	x	x
Cc1ccc(-c2nnc(SCC(=O)N/N=C/c3ccccc3C(=O)O)n2-c2ccccc2)cc1	n	x	n	x	x	x	x	x
Cc1cccc(NC(=O)Nc2ccc(C)cc2Br)c1	n	n	n	n	n	12	n	n
COc1ccc(OCC(=O)Nc2cc3oc4ccccc4c3cc2OC)cc1	x	n	x	n	n	38	12	n
COc1ccc(/C=C/C(=O)NCc2c(C)nn(C)c2C)cc1COc1ccc(Br)cc1	n	n	n	n	n	12	n	n
Oc1cc(OCc2ccccc2)ccc1-c1[nH]ncc1-c1ccccc1	n	n	n	n	n	13	n	n
COc1ccccc1-c1cn[nH]c1-c1ccc(OCc2ccc([N+](=O)[O-])cc2)cc1O	n	n	n	n	n	15	n	n
COC(=O)c1oc2ccc(Br)cc2c1NC(=O)c1ccccc1	n	n	n	n	n	30	16	n
CCn1c(O)c(/C=N/N=C/c2ccc(OC)cc2)c2cc(C3=NNC(=O)CC3)ccc21	n	n	n	n	n	18	n	n
O=C(N[C@@H](Cc1cccnc1)C(=O)N1CCC[C@H]1C(=O)NC1CCCC1)C1CC1	n	x	n	x	x	x	x	x
Cc1ccc(OCC(=O)NC(=S)Nc2cccc(NC(=O)c3ccccc3Cl)c2)cc1	n	n	n	n	n	15	n	n
O=C(N/N=C/c1ccc(Br)s1)c1ccco1	n	n	n	n	n	n	x	x
CCC(=O)N(C)C[C@@H]1Oc2ncc(Br)cc2C(=O)N([C@@H](C)CO)C[C@H]1C	n	n	n	x	n	n	x	x
C[C@H](O)[C@@H]1C(=O)N2CCc3c([nH]c4c(-c5ccccc5)cccc34)[C@@H]2C[C@@H]1N(C)C(=O)/C=C/c1ccccc1	n	x	n	x	x	x	x	x
CCN(CC)CCN(C(=O)c1ccc(S(=O)(=O)N(C)C2CCCCC2)cc1)c1nc2c(C)cccc2s1	n	n	n	n	n	n	x	x
C[C@@H]1CN([C@@H](C)CO)C(=O)CCCn2cc(nn2)CO[C@H]1CN(C)C(=O)Cc1ccccc1	n	x	n	x	x	x	x	x
Cc1nc(NC(=O)/C=C/c2ccccc2)sc1C(=O)Nc1cccc(Cl)c1	n	n	n	n	n	12	n	n
COc1ccc(C(C)(C)C)cc1NC(=O)c1ccc2c(c1)SC1=NS(=O)(=O)CCN12	n	n	n	n	n	n	x	x
C[C@H](CO)N1C[C@H](C)[C@@H](CN(C)Cc2cccc(F)c2)Oc2cc(-c3cccc(C#N)c3)ccc2S1(=O)=O	n	n	n	x	n	n	x	x
COc1cc2c(-c3ccccc3O)nc3c(c(C)nn3-c3ccccc3)c2cc1OC	n	n	n	n	n	11.4	n	19.8
COc1ccc(S(=O)(=O)NCCc2ccc(F)cc2)cc1	n	n	n	n	n	n	x	x
COc1ccc(CNCc2cc3c(C(C)(C)C)nn(-c4ccccc4)c3[nH]c2=O)cc1	n	n	n	n	n	15.0	14.1	n
Fc1ccc(Cn2c(-c3cscn3)nc3ccccc32)c(Cl)c1	n	n	n	n	n	9.7	n	n
CCNC(=S)N/N=C/c1cc(Br)cc(Br)c1OC	n	n	n	n	n	12	n	n
CC(O)(c1cccnc1)c1nc(-c2ccc(F)c(Cl)c2)cs1 (centres undefined)	n	n	n	x	n	n	x	x
SMILES	TAAR1 ag	MC4R antag cAMP	TAAR1 antag	B2AR ag	HTR2A ag	MC4R ag barr	MC4R barr ag	MOR DOR agonist
Cc1nc(-c2cccnc2)sc1C(=O)N/N=C/c1ccccc1Cl	n	n	n	42	n	11	n	n
CC(=O)c1cccc(OCC(O)CN2CCN(C(=O)c3ccco3)CC2)c1 (centres undefined)	n	n	n	n	n	n	x	x
COc1cc(NC(=O)c2cccc(F)c2)ccc1NC(=O)c1cc2ccccc2o1	n	n	n	n	n	12	n	n
CN1CCN(C(=O)C2CCC(=O)N(Cc3cccc(C(F)(F)F)c3)C2)CC1 (centres undefined)	n	n	n	n	n	n	x	x
COc1ccc(-c2cnnc(N/N=C/c3ccc(OC)c(OC)c3)n2)cc1	n	n	n	n	n	12.7	n	n
Fc1ccc(CN2CCN(c3ncccn3)CC2)c(F)c1	n	n	n	n	n	n	x	x
CC[C@H](C)[C@H](NC(=O)c1ccc(Cl)cc1)C(=O)OCC(=O)c1c(N)n(C)c(=O)n(C)c1=O	n	n	n	n	n	n	x	x
Cc1cc(N2CCN(C(=O)OC(C)(C)C)C[C@H]2C)ccc1N1CCS(=O)(=O)CC1	n	x	n	x	x	x	x	x
COc1cc(OC)cc(C(=O)NC(=S)Nc2ccc(NC(=O)c3ccco3)cc2)c1	n	n	n	n	n	12	n	n
Clc1ccc(Cc2ccc(Cl)nn2)c(Cl)c1	n	n	n	n	n	n	x	x
COCC1CCN(C(=O)c2cc(COc3ccccc3SC)on2)C1 (centres undefined)	n	n	n	n	n	n	x	x
Cc1ccc(-c2nn(CC(=O)NCc3cc(-c4nn(C)c(=O)c5ccccc45)ccc3C)c(=O)c3ccccc23)cc1	n	n	n	n	n	16	25	n
CCOc1cc(S(=O)(=O)Nc2cc(C)cc(C)c2)ccc1Cl	n	n	n	n	n	9.6	n	n
Cc1ccccc1C(=O)N1CCC(C(=O)Nc2ccc(S(=O)(=O)N3C(C)CCCC3C)cc2)CC1 (centres undefined)	n	n	n	n	n	n	x	x
Cc1ccc2c(c1)N(C(=O)CCC(=O)NC1CCCCCC1)CCO2	n	n	n	n	n	n	x	x
CC1(c2ccc(OC(F)F)cc2)NC(=O)N(CC(=O)Nc2cccc(S(N)(=O)=O)c2)C1=O (centres undefined)	n	n	n	n	n	n	x	x
CCOC(=O)CCCCCC(=O)Nc1ccc2c(c1)C(=O)N([C@H](C)CO)C[C@@H](C)[C@@H](CN(C)S(=O)(=O)c1ccc(C)cc1)OCCCC[C@H](C)O2	n	x	n	x	x	x	x	x
